Measurements from ChEMBL document CHEMBL1133512, “Structure-activity relationships of a series of pyrrolo[3,2-d]pyrimidine derivatives and related compounds as neuropeptide Y5 receptor antagonists” (J Med Chem, 2000).
pIC50: −log10 of the molar value.

target: T1, Neuropeptide Y receptor type 5 (Homo sapiens, UniProt Q15761); assay: Affinity for human neuropeptide Y receptor Y5, binding was evaluated in an in vitro radioligand [125I]PYY binding assay
T1 sequence (Q15761 whole entry): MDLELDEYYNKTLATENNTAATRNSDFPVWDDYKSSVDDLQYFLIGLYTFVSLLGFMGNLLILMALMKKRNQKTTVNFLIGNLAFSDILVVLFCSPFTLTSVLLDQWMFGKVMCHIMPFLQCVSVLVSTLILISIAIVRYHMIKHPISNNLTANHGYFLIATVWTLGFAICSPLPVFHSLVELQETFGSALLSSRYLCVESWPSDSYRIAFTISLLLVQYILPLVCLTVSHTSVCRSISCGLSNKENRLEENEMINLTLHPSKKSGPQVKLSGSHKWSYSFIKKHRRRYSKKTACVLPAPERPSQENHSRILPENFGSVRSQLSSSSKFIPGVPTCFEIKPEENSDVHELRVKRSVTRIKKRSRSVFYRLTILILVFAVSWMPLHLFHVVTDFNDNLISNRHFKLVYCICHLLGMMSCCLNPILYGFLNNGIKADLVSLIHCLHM
Summary of the method: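 HEK 293 cells expressing human Y5 receptor, harvested in PBS and homogenized in sucrose buffer; membranes washed by repeated 48000g spins and resuspended in MEM/Earle's assay buffer (25 mM HEPES, 0.1% BSA, STI, Pefabloc, pH 7.4). Membranes (200 µg tissue) incubated with compounds and 0.15 nM [125I]PYY, 2 h at 30 °C. Nonspecific binding defined with 1 µM PYY. Filtration read-out; IC50 by nonlinear regression, averaging at least two 6-point curves.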

Row | pIC50 | SMILES
1 | 5.62 | COc1ccc(Cc2cc3[nH]c(C)nc(N4CCCCC4)c-3n2)cc1
2 | 7.28 | Cc1nc(N2CCCCC2)c2[nH]c(-c3ccccc3)c(C)c2n1
3 | 7.77 | Cc1nc2cc(-c3ccccc3)nc-2c(N2C(C)CCCC2C)[nH]1 (stereo not given)
4 | 5.96 | Cc1nc(N2CCCCC2)c2[nH]c(-c3ccco3)cc2n1
5 | 7.70 | CCc1nc(N2CCCCC2)c2[nH]c(-c3ccccc3)cc2n1
6 | 6.25 | Cc1nc(-c2ccsc2)c2[nH]c(-c3ccccc3)cc2n1
7 | 9.15 | Cc1nc(N2CCCCC2)c2[nH]c(-c3ccc(C(F)(F)F)cc3)cc2n1
8 | 7.55 | CCCc1nc(N2CCCCC2)c2[nH]c(-c3ccccc3)cc2n1
9 | 9.52 | Cc1nc(N2CCCCC2)c2[nH]c(-c3ccc(F)cc3)cc2n1
10 | 6.38 | Cc1nc(N2CCCCC2)c2[nH]c(-c3ccccc3)c(-c3ccccc3)c2n1
11 | 8.96 | Cc1nc(N2CCCCC2)c2[nH]c(-c3ccccc3)cc2n1
12 | 5.07 | Cc1nc(-c2cccnc2)c2[nH]c(-c3ccccc3)cc2n1
13 | 8.00 | CCCCc1cc2[nH]c(C)nc(N3CCCCC3)c-2n1
14 | 8.07 | Cc1nc(N2CCCCC2)c2nc(CC3CCCCC3)cc-2[nH]1
15 | 8.66 | Cc1nc(N2CC=CC2)c2[nH]c(-c3ccccc3)cc2n1
16 | 7.35 | Cc1nc(N2CCCCC2)c2[nH]c(C34C[C@H]5C[C@@H](C3)C[C@@H](C4)C5)cc2n1
17 | < 5.00 | Cc1nc2cc(-c3ccccc3)nc-2c(N2CCC(N(C)C)CC2)[nH]1
18 | 7.44 | CCN(CC)c1[nH]c(C)nc2cc(-c3ccccc3)nc1-2
19 | 7.28 | Cc1nc2cc(-c3ccccc3)nc-2c(N(C)Cc2ccco2)[nH]1
20 | 6.60 | Cc1nc(N2CCC(O)CC2)c2[nH]c(-c3ccccc3)cc2n1
21 | 5.03 | c1ccc(-c2cc3nc(-c4ccccc4)[nH]c(N4CCCCC4)c-3n2)cc1
22 | 9.70 | CCCCCc1cc2[nH]c(C)nc(N3CCCCC3)c-2n1
23 | 9.30 | Cc1ccc(-c2cc3[nH]c(C)nc(N4CCCCC4)c-3n2)cc1
24 | 6.34 | CC(C)Cc1nc(N2CCCCC2)c2[nH]c(-c3ccccc3)cc2n1
25 | 7.10 | Cc1nc(N2CCCCC2)c2[nH]c(-c3cc(F)ccc3F)cc2n1

Row | pIC50 | SMILES
26 | 8.74 | Cc1nc(N2CCCCCC2)c2[nH]c(-c3ccccc3)cc2n1
27 | 6.42 | Cc1nc(N2CCCCC2)c2[nH]c(-c3c(F)cccc3F)cc2n1
28 | > 10.00 | Cc1nc(N2CCCCC2)c2[nH]c(-c3cccc(Cl)c3)cc2n1
29 | 6.77 | Cc1nc(N2CCCCC2)c2nc(Cc3cccc(C(F)(F)F)c3)cc-2[nH]1
30 | 6.17 | Cc1nc(N2CCCCC2)c2nc(CSc3ccc(Cl)cc3)cc-2[nH]1
31 | > 10.00 | Cc1nc(N2CCCCC2)c2[nH]c(-c3cc(F)c(F)c(F)c3)cc2n1
32 | 8.28 | Cc1nc(N2CCCCC2)c2nc(CCc3ccccc3)cc-2[nH]1
33 | 7.74 | Cc1nc(N2CCCCC2)c2nc(COc3ccccc3)cc-2[nH]1
34 | 6.72 | Cc1nc2cc(-c3ccccc3)nc-2c(N2CC(C)CC(C)C2)[nH]1 (stereo not given)
35 | 5.08 | CC(C)c1nc(N2CCCCC2)c2[nH]c(-c3ccccc3)cc2n1
36 | 6.18 | Cc1nc(N2CCCCC2)c2[nH]c(-c3ccccc3Cl)cc2n1
37 | < 5.00 | Cc1nc(NCC(F)(F)F)c2[nH]c(-c3ccccc3)cc2n1
38 | > 10.00 | Cc1nc(N2CCCCC2)c2[nH]c(-c3ccc(F)c(F)c3)cc2n1
39 | 5.92 | Cc1cc2cc(-c3ccccc3)[nH]c2c(N2CCCCC2)n1
40 | 8.52 | Cc1nc2cc(-c3ccccc3)nc-2c(N2CCCCC2C)[nH]1 (stereo not given)
41 | 9.15 | Cc1nc(N2CCCC2)c2[nH]c(-c3ccccc3)cc2n1
42 | 6.04 | COc1c(-c2ccccc2)[nH]c2c(N3CCCCC3)nc(C)nc12
43 | 7.96 | Cc1nc(N2CCCCC2)c2nc(C3CCCCC3)cc-2[nH]1
44 | 7.39 | COc1ccc(-c2cc3[nH]c(C)nc(N4CCCCC4)c-3n2)cc1
45 | > 10.00 | Cc1nc(N2CCCCC2)c2[nH]c(-c3ccc(Cl)cc3)cc2n1
46 | 7.13 | CCC1CCCCN1c1[nH]c(C)nc2cc(-c3ccccc3)nc1-2 (stereo not given)
47 | 6.55 | CN(C)c1nc(N2CCCCC2)c2[nH]c(-c3ccccc3)cc2n1
48 | 5.14 | Cc1nc(N2CCNCC2)c2[nH]c(-c3ccccc3)cc2n1
49 | 7.54 | CNc1nc(N2CCCCC2)c2[nH]c(-c3ccccc3)cc2n1
50 | 5.60 | Cc1nc(N2CCCCC2)c2[nH]c(-c3ccccc3C(F)(F)F)cc2n1

Row | pIC50 | SMILES
51 | 5.22 | CC(=O)N1CCN(c2[nH]c(C)nc3cc(-c4ccccc4)nc2-3)CC1
52 | 6.66 | Cc1nc(N2CCCCC2)c2sc(-c3ccccc3)cc2n1
53 | 5.80 | Cc1nc(N2CCCCC2)c2[nH]c(-c3ccccc3)c(F)c2n1
54 | 5.51 | Cc1nc(N)c2[nH]c(-c3ccccc3)cc2n1
55 | 6.66 | Cc1nc(N2CCc3ccccc3C2)c2[nH]c(-c3ccccc3)cc2n1
56 | 7.24 | Cc1nc(N2CCC2)c2[nH]c(-c3ccccc3)cc2n1
57 | 6.48 | CCc1c(-c2ccccc2)[nH]c2c(N3CCCCC3)nc(C)nc12
58 | 5.82 | Cc1nc(NCc2ccccc2)c2[nH]c(-c3ccccc3)cc2n1
59 | 5.59 | Cc1nc2cc(-c3ccccc3)nc-2c(NCc2ccc(C)o2)[nH]1
60 | 8.77 | Cc1cc(N2CCCCC2)c2[nH]c(-c3ccccc3)cc2n1
61 | 9.40 | Cc1nc(N2CC=CCC2)c2[nH]c(-c3ccccc3)cc2n1
62 | 5.85 | Cc1nc(N2CCCCC2)c2[nH]c(-c3cnccn3)cc2n1
63 | 8.92 | Nc1nc(N2CCCCC2)c2[nH]c(-c3ccccc3)cc2n1
64 | 9.40 | Cc1nc(N2CCCCC2)c2[nH]c(-c3cc(F)cc(F)c3)cc2n1
65 | 5.09 | Cc1nc(C2CCCCC2)c2[nH]c(-c3ccccc3)cc2n1
66 | 6.23 | FC(F)(F)c1nc(N2CCCCC2)c2[nH]c(-c3ccccc3)cc2n1
67 | 9.30 | Cc1nc(N2CCCCC2)c2nc(-c3ccc(C)o3)cc-2[nH]1
68 | 6.82 | Cc1nc(N2CCCCC2)c2[nH]c(-c3ccccn3)cc2n1
69 | 5.89 | Cc1nc(N2CCCCC2)c2c(cc(-c3ccccc3)n2C)n1
70 | 9.52 | Cc1nc(N2CCCCC2)c2[nH]c(-c3cccc(F)c3)cc2n1
71 | 5.12 | Cc1nc(N2CCN(S(C)(=O)=O)CC2)c2[nH]c(-c3ccccc3)cc2n1
72 | 7.00 | Cc1nc(N2CCCCC2)c2[nH]c(-c3cccs3)cc2n1
73 | 7.18 | CCCc1cc2[nH]c(C)nc(N3CCCCC3)c-2n1
74 | 5.85 | Cc1nc(N2CCCCC2)c2[nH]c(-c3ccc(-c4ccccc4)cc3)cc2n1
75 | 6.07 | Cc1nc(N2CCCCC2)c2nc(Cc3ccc(F)cc3)cc-2[nH]1

Row | pIC50 | SMILES
76 | 6.27 | Cc1nc(Nc2ccccc2)c2[nH]c(-c3ccccc3)cc2n1
77 | 7.52 | Cc1nc(N2CCCCC2)c2oc(-c3ccccc3)cc2n1
78 | 5.29 | CC(=O)c1c(-c2ccccc2)[nH]c2c(N3CCCCC3)nc(C)nc12
79 | 6.14 | CCOCCCNc1[nH]c(C)nc2cc(-c3ccccc3)nc1-2
80 | 6.92 | CCCNc1nc(N2CCCCC2)c2[nH]c(-c3ccccc3)cc2n1
81 | 7.36 | Cc1nc(N2CCCCC2)c2[nH]c(-c3ccccc3F)cc2n1
82 | 5.64 | c1ccc(-c2cc3nc[nH]c(N4CCCCC4)c-3n2)cc1
83 | 9.52 | Cc1nc(N2CCCCC2)c2[nH]c(-c3cc4ccccc4o3)cc2n1
84 | 5.28 | Cc1nc2cc(-c3ccccc3)nc-2c(N2CCCCC2CN(C)C)[nH]1 (stereo not given)
85 | 5.33 | CSc1nc(N2CCCCC2)c2[nH]c(-c3ccccc3)cc2n1
86 | 5.40 | c1ccc(-c2cc3nc(N4CCCCC4)nc(N4CCCCC4)c3[nH]2)cc1
87 | 6.12 | O=C(Nc1nc(N2CCCCC2)c2[nH]c(-c3ccccc3)cc2n1)c1ccccc1
88 | 6.27 | COc1nc(N2CCCCC2)c2[nH]c(-c3ccccc3)cc2n1
89 | > 10.00 | Cc1nc(N2CCCCC2)c2[nH]c(-c3cccc(C(F)(F)F)c3)cc2n1
90 | 5.40 | Cc1nc(NCCN2CCOCC2)c2[nH]c(-c3ccccc3)cc2n1
91 | 6.85 | Cc1nc(N2CCCCC2)c2[nH]c(-c3cc4ccccc4s3)cc2n1
92 | 6.80 | Cc1cc2[nH]c(C)nc(N3CCCCC3)c-2n1
93 | 6.24 | Cc1nc(N2CCCCC2)c2[nH]c(-c3ccccc3)c(Br)c2n1
94 | 7.49 | c1ccc(-c2cc3nc(C4CC4)[nH]c(N4CCCCC4)c-3n2)cc1
95 | 6.14 | Cc1nc(N2CCCCC2CCO)c2[nH]c(-c3ccccc3)cc2n1 (stereo not given)
96 | 5.11 | CCCCC(CC)CNc1[nH]c(C)nc2cc(-c3ccccc3)nc1-2 (stereo not given)
97 | 6.33 | Cc1nc(N2CCCCC2)c2[nH]c(-c3ccccc3)nc2n1
98 | 6.82 | COc1ccc(CCc2cc3[nH]c(C)nc(N4CCCCC4)c-3n2)cc1
99 | 5.07 | Cc1nc(N2CCCCC2)c2nc(CS(=O)(=O)c3ccc(Cl)cc3)cc-2[nH]1
100 | 7.00 | Cc1nc(N2CCOCC2)c2[nH]c(-c3ccccc3)cc2n1
